# From ChEMBL document CHEMBL1121955, “Cardenolide analogues. 14. Synthesis and biological activity of glucosides of C17 beta-modified derivatives of digitoxigenin” (J Med Chem, 1982)
# Active and inactive are the calls of the source.
# Experiments:
# Cavia porcellus [1] = species: Cavia porcellus; test: The dose producing 75% increase in contractility in guinea pig atria; Inactive; assay type: functional
# How it was run: (§1)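 Isolated guinea pig left atria were equilibrated 1 h, set to 1 g resting tension, and paced with 10-ms rectangular pulses at 90/min, 20% above threshold (minimum 5 V). Cumulative doses in propylene glycol/water (7:3) were added at 30-min intervals or 5 min after maximum effect. Isometric force change was referenced to control atria. At least nine replicate curves were fitted, and ΔF75 was read from the pooled fitted curve.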
# Cavia porcellus [2] = species: Cavia porcellus; test: Relative potency of compound to Digitalis receptor was determined to that of digitoxigenin; Inactive
# Cavia porcellus [3] = species: Cavia porcellus; test: The dose producing 75% increase in contractility in guinea pig atria
# Cavia porcellus [4] = species: Cavia porcellus; test: Binding affinity against digitalis receptor was determined relative to digitoxigenin
# Cavia porcellus [5] = species: Cavia porcellus; test: The dose producing 75% increase in contractility in guinea pig atria; assay type: functional; how it was run: as §1
SMILES,Delta F75 (Cavia porcellus [5]) [M l-1],other results
C[C@]12CC[C@H](O)CC1CC[C@@H]1[C@@H]2CC[C@]2(C)[C@@H](/C=C/C(=O)O)CC[C@]12O (some centres not stated),–,Delta F75 (Cavia porcellus [1]): inactive; Relative potency (Cavia porcellus [2]): inactive
C[C@]12CC[C@H](O)C[C@H]1CC[C@@H]1[C@@H]2CC[C@]2(C)[C@@H](C3=CC(=O)OC3)CC[C@]12O [DIGITOXIGENIN],–,Delta F75 (Cavia porcellus [3]): 1.1e-06 M l-1; Relative potency (Cavia porcellus [4]): 1
CCCOC(=O)/C=C/[C@H]1CC[C@@]2(O)[C@@H]3CC[C@H]4C[C@@H](O[C@@H]5O[C@H](CO)[C@@H](O)[C@H](O)[C@H]5O)CC[C@]4(C)[C@H]3CC[C@]12C,1.1e-05,–
COC(=O)/C=C/[C@H]1CC[C@]2(O)[C@@H]3CCC4C[C@@H](O)CC[C@]4(C)[C@H]3CC[C@]12C (some centres not stated),3.8e-06,Relative potency (Cavia porcellus [4]): 0.29
C[C@H]1O[C@@H](O[C@H]2[C@@H](O)C[C@H](O[C@H]3[C@@H](O)C[C@H](O[C@H]4CC[C@@]5(C)[C@H](CC[C@@H]6[C@@H]5CC[C@]5(C)[C@@H](C7=CC(=O)OC7)CC[C@]65O)C4)O[C@@H]3C)O[C@@H]2C)C[C@H](O)[C@@H]1O [DIGITOXIN],1.6e-07,–
C[C@]12CC[C@H](O)CC1CC[C@@H]1[C@@H]2CC[C@]2(C)[C@@H](/C=C/C#N)CC[C@]12O (some centres not stated),1.6e-06,Relative potency (Cavia porcellus [4]): 0.69
CC(=O)/C=C/[C@H]1CC[C@@]2(O)[C@@H]3CC[C@H]4C[C@@H](O[C@@H]5O[C@H](CO)[C@@H](O)[C@H](O)[C@H]5O)CC[C@]4(C)[C@H]3CC[C@]12C,3.1e-06,–
CC(C)COC(=O)/C=C/[C@H]1CC[C@@]2(O)[C@@H]3CC[C@H]4C[C@@H](O[C@@H]5O[C@H](CO)[C@@H](O)[C@H](O)[C@H]5O)CC[C@]4(C)[C@H]3CC[C@]12C,6.3e-05,–
C[C@]12CC[C@H](O)C[C@H]1CC[C@@H]1[C@@H]2CC[C@]2(C)[C@@H](/C=C/C(N)=O)CC[C@]12O,<20,Relative potency (Cavia porcellus [4]): < 0.01
CC(=O)/C=C/[C@H]1CC[C@]2(O)[C@@H]3CCC4C[C@@H](O)CC[C@]4(C)[C@H]3CC[C@]12C (some centres not stated),5.6e-06,–
C[C@]12CC[C@H](O[C@@H]3O[C@H](CO)[C@@H](O)[C@H](O)[C@H]3O)C[C@@H]1CC[C@@H]1[C@@H]2CC[C@]2(C)[C@@H](/C=C/C#N)CC[C@@]12O,6.9e-07,–
CCCCOC(=O)/C=C/[C@H]1CC[C@@]2(O)[C@@H]3CC[C@H]4C[C@@H](O[C@@H]5O[C@H](CO)[C@@H](O)[C@H](O)[C@H]5O)CC[C@]4(C)[C@H]3CC[C@]12C,6.9e-05,–
CCOC(=O)/C=C/[C@H]1CC[C@@]2(O)[C@@H]3CC[C@H]4C[C@@H](O[C@@H]5O[C@H](CO)[C@@H](O)[C@H](O)[C@H]5O)CC[C@]4(C)[C@H]3CC[C@]12C,6.2e-06,–
COC(=O)/C=C/[C@H]1CC[C@@]2(O)[C@@H]3CC[C@H]4C[C@@H](O[C@@H]5O[C@H](CO)[C@@H](O)[C@H](O)[C@H]5O)CC[C@]4(C)[C@H]3CC[C@]12C,1.5e-06,–
C[C@H]1O[C@@H](O[C@H]2[C@@H](O)C[C@H](O[C@H]3[C@@H](O)C[C@H](O[C@H]4CC[C@@]5(C)[C@H](CC[C@@H]6[C@@H]5C[C@@H](O)[C@]5(C)[C@@H](C7=CC(=O)OC7)CC[C@]65O)C4)O[C@@H]3C)O[C@@H]2C)C[C@H](O)[C@@H]1O [DIGOXIN],6.6e-07,–
C[C@@H]1O[C@@H](O[C@H]2C[C@@H](O)[C@]3(CO)[C@H]4[C@H](O)C[C@]5(C)[C@@H](C6=CC(=O)OC6)CC[C@]5(O)[C@@H]4CC[C@]3(O)C2)[C@H](O)[C@H](O)[C@H]1O [OUABAIN],–,Delta F75 (Cavia porcellus [3]): 2.9e-07 M l-1
CC(C)OC(=O)/C=C/[C@H]1CC[C@@]2(O)[C@@H]3CC[C@H]4C[C@@H](O[C@@H]5O[C@H](CO)[C@@H](O)[C@H](O)[C@H]5O)CC[C@]4(C)[C@H]3CC[C@]12C,1.5e-05,–
